# Assay outcomes deposited in PubChem BioAssay by several laboratories.
# In the library only some 2.7% were active in any assay of this set; here they are far more common.
# MsrA inh = inhibitors of bovine MsrA | purified bovine MsrA, absorbance read-out | inhibition, % at 15.5 µM | actives 0.75% (n = 360,000) | AID 651718;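 also: 0% = vehicle wells with enzyme and 100% = reference inhibitor wells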
# NR1D1 modulator = modulates human Rev-erb alpha binding to DNA | P20393 | actives 0.79% (n = 370,000) | Rev-erbα–FITC-DNA binding, fluorescence polarization, 90 min | activity, % at 10 µM | AID 1259318;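 active = activity above about 14%, limit read from the data; passing the limit was not always enough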;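 also: 0% = DMSO wells with 35 nM protein and 100% = DMSO wells with 750 nM protein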
# Target sequence (P20393 whole entry, looked up): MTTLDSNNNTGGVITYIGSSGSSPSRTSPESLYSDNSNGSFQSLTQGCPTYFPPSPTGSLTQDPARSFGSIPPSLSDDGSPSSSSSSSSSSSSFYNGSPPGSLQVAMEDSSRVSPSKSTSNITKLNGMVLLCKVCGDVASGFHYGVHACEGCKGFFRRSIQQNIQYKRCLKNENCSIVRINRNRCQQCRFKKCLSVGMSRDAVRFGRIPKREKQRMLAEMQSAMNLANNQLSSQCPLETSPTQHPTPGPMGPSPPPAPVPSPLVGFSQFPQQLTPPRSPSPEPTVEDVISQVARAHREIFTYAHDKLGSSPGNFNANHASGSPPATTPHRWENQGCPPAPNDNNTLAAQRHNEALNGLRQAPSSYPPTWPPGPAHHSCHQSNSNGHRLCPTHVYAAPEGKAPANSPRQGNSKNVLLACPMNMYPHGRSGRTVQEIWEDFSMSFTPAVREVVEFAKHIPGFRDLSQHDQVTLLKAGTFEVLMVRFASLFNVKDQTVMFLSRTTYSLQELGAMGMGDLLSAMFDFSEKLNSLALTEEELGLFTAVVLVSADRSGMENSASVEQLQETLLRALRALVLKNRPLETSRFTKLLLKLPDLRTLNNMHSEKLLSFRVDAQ
# sPLA2-III inh = Inhibits HGIII-sPLA2 liposome hydrolysis, primary screen; Q9NZ20; actives 0.56% (n = 370,000); QFRET BODIPY PC-A2 liposome hydrolysis, fluorescence; inhibition, % at 12.2 µM;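 active = inhibition above mean plus 3 SD of compounds lying within the high and low control bounds, cut at about 19% in these data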;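 also: 0% = median of test compound wells and 100% = no enzyme DMSO wells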
# MsrA act = activates bovine MsrA enzyme; purified bovine MsrA, absorbance read-out; activation, % at 10.6 µM; actives 0.3% (n = 360,000); AID 602163; in the data active = activation above about 7.5%;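 also: 0% = vehicle and 100% = reference activator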
# ARFGAP1 inh = rat ARFGAP1 inhibition; Arfgap1-stimulated ARF1 GTP hydrolysis, GDP FP detection; AID 651572; Q62848; inhibition, % at 16.5 µM; actives 0.26% (n = 360,000);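 active = inhibition above a per-plate limit, mean inhibition of low control wells plus 3 SD, cut at about 25% in these data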;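 also: 0% = DMSO wells with enzyme and 100% = wells lacking Arfgap1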
# Target sequence (Q62848 1-136 limits assumed): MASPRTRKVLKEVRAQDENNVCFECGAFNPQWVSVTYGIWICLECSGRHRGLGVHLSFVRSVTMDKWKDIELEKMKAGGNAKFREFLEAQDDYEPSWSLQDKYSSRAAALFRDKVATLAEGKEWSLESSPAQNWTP
#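 Material: rat Arfgap1 GAP domain (His6, aa 1-136), purified enzyme. Also added: human ARF1(Δ1-17)-GTP substrate. Compound dosing: 16.5 µM single point, 1.26% DMSO. Timing: enzyme reaction 120 min at 25 °C after 20 min preincubation. Signal: GDP detection by fluorescence polarization. Read-out basis: percent inhibition of GAP-stimulated GDP formation, scaled between DMSO and no-Arfgap1 medians.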
# ASAP1 GAP inh = inhibitors of human ASAP1 ArfGAP activity; inhibition, % at 16.5 µM; Q9ULH1; ASAP1-stimulated ARF1 GTP hydrolysis, GDP FP detection; actives 0.19% (n = 360,000); AID 624377; in the data active = inhibition above about 25%;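 also: 0% = vehicle with enzyme and substrate and 100% = no enzyme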
# ARFGAP1 inh conf = confirmation of rat ARFGAP1 inhibitors; shares compounds with ARFGAP1 inh; ARFGAP1-stimulated ARF1 GTP hydrolysis, GDP tracer FP; inhibition, % at 16.5 µM; actives 30% (n = 890); AID 651608;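 active = average inhibition over triplicates above the hit cutoff set in the earlier primary screen, cut at about 25% in these data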;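 also: 0% = Arfgap1 plus ARF1-GTP with DMSO and 100% = wells lacking Arfgap1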
# MsrA inh confirm = bovine MsrA inhibition, confirmed; shares compounds with MsrA inh; inhibition, % at 15.5 µM; purified bovine MsrA, absorbance read-out; actives 41% (n = 2,300); AID 651822;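 also: coupled to thioredoxin reductase with NADPH and selenocystamine and DMSO as substrate; 0% = vehicle only and 100% = full effect of reference inhibitor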
# sPLA2 confirm = human GIII-sPLA2 inhibition, confirmation | AID 743280 | inhibition, % at 12.2 µM | shares compounds with sPLA2-III inh | recombinant hGIII-sPLA2, BODIPY PC-A2 QFRET fluorescence | actives 34% (n = 2,000);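 active = mean inhibition across triplicates above the hit cutoff set in the earlier primary screen, cut at about 19% in these data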;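 also: 0% = enzyme with DMSO and 100% = DMSO wells lacking enzyme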
# BODIPY interf = counter-screen for HGIII-sPLA2 inhibitors: 535nm fluorescence interference | shares compounds with sPLA2-III inh | BODIPY FL product fluorescence interference, QFRET | inhibition, % at 12.2 µM | actives 8.5% (n = 2,000) | AID 743282;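 active = average inhibition above the solvent-only control mean plus 3 SD, cut at about 6% in these data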;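 also: 0% = DMSO with substrate plus product and 100% = DMSO with substrate alone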
# 535nm interf DR = counter-screen for HGIII-sPLA2 inhibitors: 535nm fluorescence interference, dose response. AID 743455. shares compounds with sPLA2-III inh. IC50, µM. BODIPY FL product fluorescence interference, cell-free. 240 tested, under 10 active;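 active = IC50 at or below 10 µM; inactive = IC50 above 10 µM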
# Rev-erbA confirm = confirmation of modulators of human Rev-erb alpha DNA binding. shares compounds with NR1D1 modulator. Rev-erb alpha FITC-DNA binding, fluorescence polarization, 90 min. activation, % at 25 µM. actives 61% (n = 3,000). AID 1259319;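 active = activation at or above a set limit, or at least 3 SD above the negative control mean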;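 also: 0% = 35 nM protein with DMSO and 100% = 750 nM protein high control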
# RORg counter = RORgamma DNA-binding activity, dose-response counter-screen; actives 8% (n = 910); purified RORgamma protein-FITC-DNA binding, fluorescence polarization; AID 1259320; IC50, µM; shares compounds with NR1D1 modulator;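 active = Compounds whose fitted half-maximal concentration for disrupting protein-DNA binding is below 10 micromolar; the record names Rev-erb in its text, so the target is in doubt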
# An asterisk follows results filed as active; . = not tested or not shown; ! = repeats disagree. Rule as the data show it, unless noted: active = inhibition above about 4.5%; inactive = the rest.
SMILES,MsrA inh,NR1D1 modulator,sPLA2-III inh,MsrA act,ARFGAP1 inh,ASAP1 GAP inh,ARFGAP1 inh conf,others
Cc1cccc(NC(=O)Nc2c(-c3ccc(C(F)(F)F)cc3)nc3ncccn23)c1,.,-4,-1,.,.,.,.,
O=C(c1cccc(Cl)c1)N1CCN(c2ccnc3cc(Cl)ccc23)CC1,.,-1,-15,.,.,.,.,
COC(=O)[C@]12C[C@H](CC(=O)NCC34CC5CC(CC(C5)C3)C4)C(=O)N(CCC3=CCCCC3)C1=C[C@H](C1CCCC1)O[C@@H]2C,.,4,6,.,.,.,.,
CN(C)c1ccc(-c2csc(C(C)(O)c3ccccc3)n2)cc1 (centres undefined),-1,-2,-6,0,9,5,.,
C[n+]1ccccc1/C=C/c1ccc2ncccc2c1,6.9*,0,5,-4,-2,9,.,MsrA inh confirm=6.9*
O=C(NNC(=S)NC(=O)C12CC3CC(CC(C3)C1)C2)c1ccncc1,2,-3,24*,3,37*,-10,-2,sPLA2 confirm=31*;BODIPY interf=-18;535nm interf DR=>122
O=C1c2c(O)ccc(O)c2C(=O)c2c(NCCNCCO)ccc(NCCNCCO)c21,1,-22,35*,-2,25*!,21,56*,sPLA2 confirm=40*;BODIPY interf=-21;535nm interf DR=>122
C[n+]1c2cc(N)ccc2cc2ccc(N)cc21,0,51*,-361,-1,25*!,20,3,Rev-erbA confirm=29*;RORg counter=>40
N#C/C(=C\c1ccc(O)cc1)C(=O)N1CCCC1,3,-5,0,-3,0,-8,.,
COc1ccc(S(=O)(=O)NCc2cccnc2)cc1NC(=O)c1ccc(Cl)cc1,-1,-6,-2,-4,25*,3,1,
O=C(NC1CCCCN(Cc2ccc(OC(F)(F)F)cc2)C1=O)c1ccc(F)c(F)c1 (centres undefined),.,-5,1,.,.,.,.,
O=C(CCCCCN1C(=O)C2C3C=CC(C3)C2C1=O)Nc1ccc2ncccc2c1 (centres undefined),.,1,5,.,.,.,.,
O=C(CSc1nc2ccccc2n1CCc1ccccc1)N1CCOCC1,1,-1,6,-1,1,-15,.,
Cc1ccc(C2=N/C(=C\N3CCCCC3)C(=O)O2)cc1,6.1*,-17,3,-15,-3,0,.,MsrA inh confirm=5.9*
COc1ccc(NS(=O)(=O)c2cccc(C(=O)NCC(c3ccc(OC)cc3)N3CCCC3)c2)cc1 (centres undefined),0,5,-19,-1,-7,-8,.,
c1ccc(-c2nnsc2Sc2ccccn2)cc1,5.8*,6,-3,3,9,-13,.,MsrA inh confirm=4
COc1ccc(-c2nc(-c3ccccc3)c(-c3cccs3)[nH]2)cc1OC,0,10,0,-2,7,6,.,
COCCN1Cc2cc(C(=O)OC)c3c(c2C1=O)c1cc(OC)ccc1n3C(=O)c1ccccc1,2,3,1,.,-7,-4,.,
COC(=O)[C@]12C[C@H](CC(=O)NCc3cccc4ccccc34)C(=O)N(Cc3ccccc3)C1=C[C@H](C(C)(C)C)O[C@@H]2C,0,0,-14,.,5,7,.,
COc1ccc(/C=N\NC(=O)/C(=C\Nc2nccc(C)n2)NC(=O)c2ccccc2)cc1,8.2*,2,-1,-2,-2,3,.,MsrA inh confirm=7.7*
COCC(=O)Nc1ccc([N+](=O)[O-])cc1OC,1,2,2,-4,-5,-1,.,
CCOC(=O)c1cc2c(=Cc3ccc(N(C)C)cc3)c3ccccc3n2[n+]1C,5.0*,-2,28*,-5,29*,21,-6,MsrA inh confirm=0;sPLA2 confirm=35*;BODIPY interf=-13;535nm interf DR=>122
Cc1cccnc1Nc1nc(-c2ccc(O)cc2O)cs1,0,-2,-1,-2,34*,21,18,
COC(=O)C1CN(Cc2ccccc2)CCS(=O)(=O)N1Cc1ccc(Cl)cc1 (centres undefined),.,13,0,.,.,.,.,
O=C(NC1CCCCN(Cc2ccc(Cl)cc2)C1=O)c1ccccn1 (centres undefined),.,0,-4,.,.,.,.,
SMILES,MsrA inh,NR1D1 modulator,sPLA2-III inh,MsrA act,ARFGAP1 inh,ASAP1 GAP inh,ARFGAP1 inh conf,others
Cc1ccc(S(=O)(=O)Nc2ccc(NC(=O)Nc3cccc(C(F)(F)F)c3)cc2)cc1,-1,3,-65,-2,30*,22,29*,
CC1=C(C(=O)N(C)C)CC(CC(=O)NCCN2CCOCC2)C(=O)N1CCCN1CCCC1=O (centres undefined),0,-5,3,-2,17,-6,.,
Cc1ccc(NC(=S)/N=C(\N)Nc2nc(C)c3cc(C)ccc3n2)c(C)c1,3,-3,1,-9,7,8,.,
CCN(CC)CCn1c(-c2ccccc2)nc(=S)c2c1CC(C)(C)OC2,6.3*,2,21*,-6,3,1,.,MsrA inh confirm=4;sPLA2 confirm=0;BODIPY interf=-1
COc1cc2c(cc1OC)C(=O)C(c1ccc3c(c1)OCO3)CC2 (centres undefined),1,9,-2,-1,-13,2,.,
CNS(=O)(=O)c1cccc(C(=O)NCC(c2cccs2)N2CCOCC2)c1 (centres undefined),0,0,2,-2,26*,2,-1,
Clc1ccc2c(N/N=C/c3ccccc3Br)ccnc2c1,0,-1,14,-1,27*,1,26*,
O=C(NCc1ccc(Cl)cc1)C(=O)NCC(c1ccco1)N1CCOCC1 (centres undefined),0,-1,20*,0,30*,6,3,sPLA2 confirm=0;BODIPY interf=-16
COc1ccc(N/N=C/c2c(C(=O)O)ccc3ccccc23)cc1,2,-14,19*,-2,26*,11,31*,sPLA2 confirm=11;BODIPY interf=-6
O=C(OCC(=O)N1CCCC1)c1ccc(OC(F)(F)F)cc1,0,-5,1,-11,25*,20,2,
COc1ccc(-c2cc(NC=O)c3ncc(-c4cccc(C(=O)NCCN(C)C)c4)n3c2)cc1,11*,5,-4,0,27*,8,27*,MsrA inh confirm=1
